Measured values pooled from the literature.
Compare with care: the assays were run in different laboratories.
Target: Serine/threonine-protein kinase TAO3 (TAOK3, Homo sapiens, UniProt Q9H2K8)
One construct used (Q9H2K8 1-898): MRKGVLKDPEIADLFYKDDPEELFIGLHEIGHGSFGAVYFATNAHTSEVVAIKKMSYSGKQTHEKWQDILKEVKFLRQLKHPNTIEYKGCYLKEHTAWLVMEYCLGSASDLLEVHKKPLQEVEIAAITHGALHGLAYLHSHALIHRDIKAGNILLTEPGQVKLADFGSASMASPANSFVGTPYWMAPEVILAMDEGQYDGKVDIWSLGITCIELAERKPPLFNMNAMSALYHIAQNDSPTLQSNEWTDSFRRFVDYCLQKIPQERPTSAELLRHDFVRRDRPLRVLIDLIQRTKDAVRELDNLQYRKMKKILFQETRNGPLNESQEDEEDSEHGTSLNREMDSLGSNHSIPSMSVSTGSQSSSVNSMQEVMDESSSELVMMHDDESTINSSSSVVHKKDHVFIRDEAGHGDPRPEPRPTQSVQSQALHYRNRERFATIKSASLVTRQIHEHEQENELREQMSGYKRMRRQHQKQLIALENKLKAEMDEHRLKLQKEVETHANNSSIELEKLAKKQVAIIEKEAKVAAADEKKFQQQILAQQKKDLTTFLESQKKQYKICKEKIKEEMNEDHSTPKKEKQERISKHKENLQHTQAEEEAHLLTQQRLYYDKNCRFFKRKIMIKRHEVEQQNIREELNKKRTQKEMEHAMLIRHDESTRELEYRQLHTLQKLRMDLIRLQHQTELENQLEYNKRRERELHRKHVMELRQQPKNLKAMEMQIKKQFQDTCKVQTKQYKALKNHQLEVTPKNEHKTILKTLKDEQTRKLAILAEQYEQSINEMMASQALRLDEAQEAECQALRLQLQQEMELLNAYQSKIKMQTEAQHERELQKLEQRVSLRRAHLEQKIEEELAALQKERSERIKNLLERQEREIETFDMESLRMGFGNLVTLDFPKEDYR

C=CC(=O)N1CCC(C(=O)NCC(=O)N2CCN(c3nc(-c4cnc(N)nc4C(F)F)nc(N4CCOCC4)n3)CC2)CC1  remaining binding (binding, competition with immobilised ligand; 1 µM): 77%
CN(CCCC(F)(F)F)c1nccc(-c2cnn3ncccc23)n1  remaining binding (binding; 1 µM): 61%
O=C(NCCCN1CCOCC1)c1ccc(Nc2ncc(Cl)c(-c3ccc(Cl)s3)n2)cc1  remaining binding (binding, competition with immobilised ligand; 1 µM): 49%
CN(C)c1nccc(-c2cnc3ncccn23)n1  remaining binding (binding; 1 µM): 68%
Cc1cc(NC(=O)c2cccc(S(F)(F)(F)(F)F)c2)cc(-n2ccn3nc(-c4cccnc4)cc23)c1  remaining binding (cell-free assay, competition with immobilised ligand; 1 µM): 100%
c1cnn2ncc(-c3ccnc(N4CCC45COC5)n3)c2c1  remaining binding (binding; 1 µM): 73%
CCC(=O)N[C@H]1CC[C@@H](C(=O)N(C)c2ccc(-c3nc4ccccc4o3)cc2)C1  remaining binding (cell-free assay, competition with immobilised ligand; 1 µM): 70%
O=C(NCCCN1CCOCC1)c1ccc(Nc2nccc(-c3cc4ccccc4s3)n2)cc1  remaining binding (binding, competition with immobilised ligand; 1 µM): 82%
CNCc1ccccc1-c1csc([C@@H](C)Nc2nc(C)nc3cc(OC)c(OC)cc23)c1  remaining binding (cell-free assay, competition with immobilised ligand; 1 µM): 83%
C[C@@H](c1ccc(-n2cnc3c(N)ncnc32)cc1)N1CCc2nn(C)c(Cc3ccccc3)c2C1=O  remaining binding (binding, competition with immobilised ligand; 0.1 µM): 77%
CCN1CCN(Cc2ccc(C(=O)Nc3ccc(C)c(Oc4ccc5c(c4)CC(=O)N5)c3)cc2C(F)(F)F)CC1  remaining binding (binding, competition with immobilised ligand; 1 µM): 100%
Cc1cnc(Nc2ccc(C(=O)N3CCC(N4CCCC4)CC3)cc2)nc1-c1cc2ccccc2s1  remaining binding (binding, competition with immobilised ligand; 1 µM): 77%
CN(c1nccc(-c2cnn3ncccc23)n1)C1CC1  remaining binding (binding; 1 µM): 54%
CS(=O)(=O)c1cc(C2(NC(=O)c3cncc4c3cnn4-c3ccc(F)cc3)CC2)ccn1  remaining binding (cell-free assay, competition with immobilised ligand; 1 µM): 97%
COc1cnc(Nc2cccc(S(N)(=O)=O)c2)nc1N1CCN(c2ccccc2)C(=O)C1  remaining binding (binding, competition with immobilised ligand; 1 µM): 93%
C[C@@H]1CCN(c2nccc(-c3cnn4ncccc34)n2)C1  remaining binding (binding; 1 µM): 90%
CN1CCN(c2cnc3c(C4CCN(C(=O)c5ccc(OC(F)(F)F)cc5N)CC4)ncnc3c2)CC1  remaining binding (cell-free assay, competition with immobilised ligand; 1 µM): 100%
CC1CCCN1c1nccc(-c2cnn3ncccc23)n1 (stereo not shown)  remaining binding (binding; 1 µM): 48%
C[C@@H]1CN(c2cc(-c3nn(C)c4ccc(OC5(C)CC5)cc34)ncn2)C[C@H](C)O1  remaining binding (binding, competition with immobilised ligand; 1 µM): 35%
O=C(NCC1CCOCC1)c1n[nH]cc1NC(=O)c1c(F)cccc1F  remaining binding (binding, competition with immobilised ligand; 1 µM): 45%
N[C@@H]1CCN(c2nccc(-c3cnn4ncccc34)n2)C1  remaining binding (binding; 1 µM): 100%
Cn1cc(Cl)c2c(Oc3c(F)cc(Nc4cc(Cl)nc(N)n4)cc3F)ccnc21  remaining binding (cell-free assay, competition with immobilised ligand; 0.1 µM): 100%
